Source: ChEMBL document CHEMBL1147733, “Design, synthesis, and biological evaluation of phosphinopeptides against Trypanosoma cruzi targeting trypanothione biosynthesis” (J Med Chem, 2006)

Experiments:
Trypanosoma cruzi [1] = assay: Inhibitory activity against Trypanosoma cruzi amastigotes; assay type: functional, organism-based; settings: for IC50: Trypanosoma cruzi
Method in brief: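 Gamma-irradiated L6E9 myoblasts in DMEM/20% fetal calf serum, 24 h at 37 °C, then infected with 4.17 × 10⁶ trypomastigotes/well for 2 h (7% CO2). After washing, medium with 1 µCi/mL [5,6-³H]uracil and drug in ethanol added; TCA-precipitable ³H measured at day 3. Host toxicity up to 50 µM by phase-contrast microscopy; values are means of three experiments.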

Trypanosoma cruzi [2] = assay: Inhibitory activity against Trypanosoma cruzi Y epimastigotes; assay type: functional, organism-based
Method in brief: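 Epimastigotes in sterile screw-cap tubes, drugs in absolute ethanol at 1, 5, 15 and 25 µg/mL, each in triplicate; ethanol-only control and medium blank. Growth read as absorbance at 600 nm against medium; percent inhibition = 100 − (ΔA_drug × 100)/ΔA_control, ΔA taken between start and end of culture.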

Structure (SMILES) | IC50 (Trypanosoma cruzi [1]) [µM] | IC50 (Trypanosoma cruzi [2]) [µM] | Inhibition (Trypanosoma cruzi [1]) [%]
N#CSCCOc1ccc(Oc2ccccc2)cc1 | 2 | – | –
CCCCP(=O)(O)CNC(=O)[C@H](CC(C)C)NC(=O)CCC(N)C(=O)O (some centres not stated) | 9.8 | > 50 | –
CCP(=O)(O)CNC(=O)[C@H](CC(C)C)NC(=O)CCC(N)C(=O)O (some centres not stated) | > 50 | > 50 | –
CCCCCCP(=O)(O)CNC(=O)[C@H](CC(C)C)NC(=O)CCC(N)C(=O)O (some centres not stated) | > 50 | > 50 | 45
CCCCCCCP(=O)(O)CNC(=O)[C@H](CC(C)C)NC(=O)CCC(N)C(=O)O (some centres not stated) | > 50 | > 50 | 31
CC(C)C[C@H](NC(=O)CCC(N)C(=O)O)C(=O)NCP(C)(=O)O (some centres not stated) | > 50 | > 50 | –
CCCCCP(=O)(O)CNC(=O)[C@H](CC(C)C)NC(=O)CCC(N)C(=O)O (some centres not stated) | 14.2 | > 50 | –
CCCP(=O)(O)CNC(=O)[C@H](CC(C)C)NC(=O)CCC(N)C(=O)O (some centres not stated) | > 50 | > 50 | –
